# Results taken from ChEMBL document CHEMBL1121361, “Studies on the synthesis of chemotherapeutics. 10. Synthesis and antitumor activity of N-acyl- and N-(alkoxycarbonyl)-5-fluorouracil derivatives” (1980).
# Experiments:
# [1] = system: P388; assay: Percentage change in median survival time of P388 (leukemia) inoculated female mice following 25 mg/kg p.o.; details: route oral
# [2] = system: Mus musculus; assay: Antitumor activity against P-388 Leukemia in female BDF1 mice expressed as percent T/C at dose 50 mg/kg; type: functional
# How it was run: (§1)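 P-388 leukemia, 10⁶ cells implanted ip in BDF₁ mice, five per group. Test agents dissolved or suspended in 0.3% CMC-Na and dosed orally once daily for 9 days, beginning 1 day after implantation. Activity expressed as treated/control ratio of median survival time.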
# [3] = system: Mus musculus; assay: Antitumor activity against P-388 Leukemia in female BDF1 mice expressed as percent T/C at dose 12.5 mg/kg; type: functional
# How it was run: as §1
# [4] = system: P388; assay: Percentage change in median survival time of P388 (leukemia) inoculated female mice following 100 mg/kg p.o.; details: route oral
# [5] = system: P388; assay: Percentage change in median survival time of P388 (leukemia) inoculated female mice following 200 mg/kg p.o.; details: route oral
# [6] = system: Mus musculus; assay: Antitumor activity against L-1210 cells in female BDF1 mice expressed as percent T/C at dose 50 mg/kg; type: functional
# How it was run: (§2)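 L-1210 leukemia, 10⁶ cells implanted ip into BDF₁ mice (five females per group, 17–23 g). Compound dissolved or suspended in 0.3% CMC-Na, given orally once daily for 5 days starting 1 day after implantation. Activity taken as the ratio of median survival time, treated vs control.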
# [7] = system: Mus musculus; assay: Antitumor activity against MH 134 cells in female C3H mice expressed as percent T/C at dose 200 mg/kg
# [8] = system: Mus musculus; assay: Antitumor activity against Meth A cells in female Balb/c mice expressed as percent T/C at dose 100 mg/kg
# [9] = system: Mus musculus; assay: Antitumor activity against L-1210 cells in female BDF1 mice expressed as percent T/C at dose 100 mg/kg; type: functional
# How it was run: as §2
# [10] = system: Mus musculus; assay: Antitumor activity against MH 134 cells in female C3H mice expressed as percent T/C at dose 100 mg/kg
# [11] = system: Mus musculus; assay: Antitumor activity against L-1210 cells in female BDF1 mice expressed as percent T/C at dose 300 mg/kg; type: functional
# How it was run: as §2
# [12] = system: Mus musculus; assay: Antitumor activity against Meth A cells in female Balb/c mice expressed as percent T/C at dose 200 mg/kg
# [13] = system: Mus musculus; assay: Antitumor activity against L-1210 cells in female BDF1 mice expressed as percent T/C at dose 200 mg/kg; type: functional
# How it was run: as §2
# [14] = system: Mus musculus; assay: Antitumor activity against Meth A cells in female Balb/c mice expressed as percent T/C at dose 50 mg/kg
# [15] = system: Mus musculus; assay: Antitumor activity against MH 134 cells in female C3H mice expressed as percent T/C at dose 50 mg/kg
# [16] = system: P388; assay: Percentage change in median survival time of P388 (leukemia) inoculated female mice following 30 mg/kg p.o.; details: route oral
# [17] = system: Mus musculus; assay: Antitumor activity against L-1210 in female BDF1 mice expressed as percent T/C at dose 100 mg/kg; type: functional
# How it was run: as §2
# [18] = system: Mus musculus; assay: Antitumor activity against MH 134 cells in female C3H mice expressed as percent T/C at dose 100 mg/kg; remark: listed apart in the source
# [19] = system: Mus musculus; assay: Antitumor activity against L-1210 in female BDF1 mice expressed as percent T/C at dose 200 mg/kg; type: functional
# How it was run: as §2
# [20] = system: Mus musculus; assay: Antitumor activity against MH 134 cells in female C3H mice expressed as percent T/C at dose 50 mg/kg; remark: listed apart in the source
# [21] = system: Mus musculus; assay: Antitumor activity against MH 134 cells in female C3H mice expressed as percent T/C at dose 200 mg/kg; remark: listed apart in the source
# [22] = system: Mus musculus; assay: Antitumor activity against L-1210 in female BDF1 mice expressed as percent T/C at dose 50 mg/kg; type: functional
# How it was run: as §2
# [23] = system: Mus musculus; assay: Antitumor activity against L-1210 in female BDF1 mice expressed as percent T/C at dose 300 mg/kg; type: functional
# How it was run: as §2
Structure (SMILES),T/C [1] [%],T/C [2] [%],T/C [4] [%],T/C [5] [%],also measured
CCOC(=O)n1cc(F)c(=O)n(C(C)=O)c1=O,103,115,59,,T/C [3]: 94%
CC(=O)n1cc(F)c(=O)n(C(=O)c2ccccc2)c1=O,108,116,144,99,
CCC(=O)n1cc(F)c(=O)n(C(=O)c2ccccc2)c1=O,110,119,130,90,
CCOC(=O)n1cc(F)c(=O)n(C(=O)CC)c1=O,105,112,82,52,
CCOC(=O)n1cc(F)c(=O)n(C(=O)c2ccccc2C)c1=O,112,125,127,164,
CCOC(=O)n1cc(F)c(=O)n(C(=O)c2ccccc2)c1=O,103,116,123,83,
O=C(OCc1ccccc1)n1c(=O)[nH]cc(F)c1=O,,101,110,96,
Cc1ccccc1C(=O)n1c(=O)c(F)cn(C(=O)Oc2ccccc2)c1=O,100,106,129,135,
CCC(=O)n1cc(F)c(=O)n(C(=O)c2ccccc2C)c1=O,103,112,136,138,
CCCCCCC(=O)n1c(=O)c(F)cn(C(=O)OCC)c1=O,110,119,118,74,
Cc1ccccc1C(=O)n1c(=O)c(F)cn(C(=O)O[C@H]2CCC3(C)C(=CCC4[C@@H]3CCC3(C)[C@@H](C(C)CCCC(C)C)CC[C@@H]43)C2)c1=O (stereo partly specified),,98,100,112,
Cc1ccccc1C(=O)n1c(=O)c(F)cn(C(=O)C(C)C)c1=O,110,112,116,169,
CC(=O)n1cc(F)c(=O)n(C(=O)OCc2ccccc2)c1=O,,105,116,112,
CC(=O)n1cc(F)c(=O)n(C(C)=O)c1=O,112,103,86,,T/C [3]: 103%
CC(=O)n1cc(F)c(=O)n(C(=O)c2ccccc2C)c1=O,121,111,151,121,T/C [6]: 110%; T/C [7]: 25%; T/C [8]: 58%; T/C [9]: 128%; T/C [10]: 43%; T/C [11]: 167%; T/C [12]: 32%; T/C [13]: 136%; T/C [14]: 71%; T/C [15]: 61%
O=C(Oc1ccccc1)n1cc(F)c(=O)n(C(=O)c2ccccc2)c1=O,99,112,119,107,
CCCCCCOC(=O)n1cc(F)c(=O)n(C(=O)c2ccccc2C)c1=O,100,106,96,147,
COC(=O)n1cc(F)c(=O)n(C(=O)c2ccccc2C)c1=O,101,112,138,142,
Cc1ccccc1C(=O)n1c(=O)[nH]cc(F)c1=O,,127,103,,T/C [16]: 124%
CC(=O)n1c(=O)c(F)cn(C(=O)c2ccccc2C)c1=O,97,114,108,,T/C [3]: 111%
O=C(Oc1ccccc1)n1c(=O)[nH]cc(F)c1=O,112,101,83,,T/C [3]: 97%
Cc1ccccc1C(=O)n1c(=O)c(F)cn(C(=O)OCc2ccccc2)c1=O,,108,125,110,
O=c1[nH]cc(F)c(=O)[nH]1 [FLUOROURACIL],135,76,,,T/C [3]: 127%
O=c1[nH]c(=O)n(C2CCCO2)cc1F (stereo unspecified) [TEGAFUR],115,104,136,106,T/C [17]: 124%; T/C [18]: 58%; T/C [19]: 143%; T/C [3]: 111%; T/C [20]: 70%; T/C [21]: 57%; T/C [22]: 110%; T/C [23]: 102%; T/C [8]: 53%; T/C [12]: 19%; T/C [14]: 82%
